Assay results reported in ChEMBL document CHEMBL4219162, “Adamantane amine-linked chloroquinoline derivatives as chloroquine resistance modulating agents in Plasmodium falciparum” (Bioorg Med Chem Lett, 2018).

Tests used:
[1] = tested on: CHO; assay: Cytotoxicity against CHO cells by MTT assay; assay type: cell-based; conditions: Cricetulus griseus
Outline: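 Chinese hamster ovary cell growth and survival read by viable-cell reduction of yellow MTT to purple-blue formazan. IC50 derived. Emetine served as the cytotoxic reference drug.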

[2] = tested on: Plasmodium falciparum; assay: Antimalarial activity against chloroquine-resistant Plasmodium falciparum K1 infected in normal type A human erythrocytes incubated for 72 hrs by spectrophotometry based parasite lactate dehydrogenase assay; assay type: functional, organism-based; conditions: K1, 72 h
Outline: (§1)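 Modified parasite lactate dehydrogenase (pLDH) assay run in parallel on CQ-sensitive NF54 and CQ-resistant K1 strains, with chloroquine as positive control. […], 37 °C, and the readout gave IC50.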

[3] = tested on: Plasmodium falciparum; assay: Antimalarial activity against chloroquine-sensitive Plasmodium falciparum NF54 infected in normal type A human erythrocytes incubated for 72 hrs by spectrophotometry based parasite lactate dehydrogenase assay; assay type: functional, organism-based; conditions: NF54, 72 h; outline: as §1
[4] = Resistance index, ratio of IC50 for chloroquine-resistant Plasmodium falciparum K1 infected in normal type A human erythrocytes to IC50 for chloroquine-sensitive Plasmodium falciparum NF54 infected in normal type A human erythrocytes; assay type: functional
Outline: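 Resistance index computed as IC50 against K1 divided by IC50 against NF54, both from the pLDH assay.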

[5] = Selectivity index, ratio of IC50 for CHO cells to IC50 for chloroquine-resistant Plasmodium falciparum K1 infected in normal type A human erythrocytes; assay type: toxicity, cell-based; conditions: Chinese hamster; read-out: Ratio IC50
Outline: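 Selectivity index computed as IC50 in Chinese hamster ovary cells, measured by MTT reduction to formazan, divided by IC50 against K1 from the pLDH assay.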

[6] = Reversal modification index, ratio of IC50 for chloroquine-resistant Plasmodium falciparum K1 infected in normal type A human erythrocytes to IC50 for chloroquine-sensitive Plasmodium falciparum NF54 infected in normal type A human erythrocytes relative to […]; assay type: functional
Outline: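 Reversal modification index taken as the resistance index (IC50 K1/IC50 NF54) of each compound relative to the resistance index of chloroquine.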

[7] = tested on: Plasmodium falciparum; assay: Potency index, ratio of IC50 for […] to IC50 for test compound for antimalarial activity against chloroquine-resistant Plasmodium falciparum K1 infected in normal type A human erythrocytes incubated for 72 hrs by spectrophotometry based parasite lactate dehydrogenase assay; assay type: functional
[8] = Aqueous stability of the compound in pH 7.4 HEPES-buffer at 1 mg/ml at 37 degC after 72 hrs by UV spectroscopic method; assay type: physicochemical; conditions: pH 7.4, 72 h
Outline: (§2)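 Test compound at 1 mg/ml in aqueous HEPES-containing buffer, held at 37 °C for 72 h to check for degradation. pH 7.4 matches the pLDH antimalarial assay medium. pH 4.5 approximates the parasite's acidic digestive vacuole. Conditions mirror the pLDH assay procedure.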

[9] = Aqueous stability of the compound in pH 4.5 HEPES-buffer at 1 mg/ml at 37 degC after 72 hrs by UV spectroscopic method; assay type: physicochemical; conditions: pH 4.5, 72 h; outline: as §2

Row | SMILES | IC50 [1] [µM] | IC50 [2] [µM] | IC50 [3] [µM] | Ratio IC50 [4] | selectivity ratio [5] | Ratio IC50 [6] | Ratio IC50 [7] | Stability [8] | Stability [9]
1 | Clc1ccc2c(NCCN=C3C4CC5CC(C4)CC3C5)ccnc2c1 | 98.5 | 0.0938 | 0.0263 | 3.56 | 1050 | 10.8 | 3 - 4 |  | 
2 | CC[C@H]1CN2CCc3cc(OC)c(OC)cc3[C@@H]2C[C@@H]1C[C@H]1NCCc2cc(OC)c(OC)cc21 [EMETINE] | 0.13 |  |  |  |  |  |  |  | 
3 | OC12CC3CC(CC(C3)N1CCNc1ccnc3cc(Cl)ccc13)C2 | > 279 | 0.0989 | 0.0469 | 2.11 | > 2820 | 18.23 | 3 - 4 |  | 
4 | OC12CC3CC(CC(C3)N1CCCNc1ccnc3cc(Cl)ccc13)C2 | 45.2 | 0.0968 | 0.0223 | 4.34 | 467 | 8.86 | 3 - 4 |  | 
5 | Clc1ccc2c(NCCCCCCN=C3C4CC5CC(C4)CC3C5)ccnc2c1 | > 103 | 1.58 | 0.113 | 14.02 | 104 | 2.74 |  |  | 
6 | OC12CC3CC(CC(C3)N1CCCCNc1ccnc3cc(Cl)ccc13)C2 | 37.9 | 0.198 | 0.0339 | 5.84 | 191 | 6.59 |  |  | 
7 | OC12CC3CC(CC(C3)N1CCCCCCNc1ccnc3cc(Cl)ccc13)C2 | 80.8 | 0.284 | 0.113 | 3.81 | 285 | 10.09 |  |  | 
8 | OC12C3C4CC5C6C4C1C6C(C53)N2CCNc1ccnc2cc(Cl)ccc12 (centres undefined) |  | 0.0726 | 0.00984 | 7.36 | 131 | 5.22 |  |  | 
9 | Clc1ccc2c(NCCCCN=C3C4CC5CC(C4)CC3C5)ccnc2c1 | 57.1 | 0.784 | 0.108 | 7.23 | 73 | 5.32 |  |  | 
10 | Clc1ccc2c(NCCCN=C3C4CC5CC(C4)CC3C5)ccnc2c1 | 66.4 | 0.192 | 0.005 |  | 346 | 2.4 |  | Stable | Unstable
11 | CCN(CC)CCCC(C)Nc1ccnc2cc(Cl)ccc12 (centres undefined) [CHLOROQUINE] | 57.8 |  |  |  |  |  |  |  | 
